# Bioassay records from PubChem BioAssay.
# CXCR6 inh = CXCR6 receptor inhibitors, primary screen, cell-based, beta-arrestin, luminescence, CHO-K1 PathHunter, 1536-well | C-X-C chemokine receptor type 6 (Homo sapiens), O00574 | inhibition, % at 20 µM | hit rate 0.36% among 360,000; in the data active = inhibition above about 34%, passing the limit was not always enough;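 also: antagonist mode with CXCL16 agonist at 10 nM final; 0% = 10 nM CXCL16 with DMSO and 100% = unstimulated wells without agonist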
# CCR6 antag = CCR6 receptor antagonists, primary screen, cell-based, CHO-K1, luminescence, beta-arrestin, uHTS. AID 493098, 2011. inhibition, % at 20 µM. CHO-K1 CCR6 PathHunter beta-arrestin, CCL20-stimulated. hit rate 0.49% among 340,000;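 active = compounds whose inhibition of the agonist-driven luminescence signal at 20 µM reaches about 50%, limit read from the data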;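 also: cells stimulated with CCL20 at 14 nM final; plate controls were DMSO with CCL20 for no effect and DMSO without agonist for full effect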
# APJ antagonist = antagonists of human apelin receptor APJ, primary screen, CHO-K1 cells, beta-arrestin complementation, luminescence. inhibition, % at 20 µM. hit rate 0.32% among 330,000. P35414;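 active = inhibition above about 40% at 20 µM, limit read from the data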;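 also: cells challenged with 10 nM apelin-13 agonist together with compound; plate controls were apelin-13 plus DMSO wells for no effect and DMSO wells lacking apelin-13 for full effect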
# Beta2AR agonist = beta2AR agonists driving receptor internalization, primary screen, cell-based, FAP fluorogen, flow cytometry | Am2.2-beta2AR cells | response, % (test concentration not listed) | hit rate 0.43% among 340,000 | AID 504454, 2011;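 active = response above a set limit, near 3 SD of response in nonfluorescent compounds, cut at about 42% in these data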
# Target sequence (P07550 whole entry, looked up): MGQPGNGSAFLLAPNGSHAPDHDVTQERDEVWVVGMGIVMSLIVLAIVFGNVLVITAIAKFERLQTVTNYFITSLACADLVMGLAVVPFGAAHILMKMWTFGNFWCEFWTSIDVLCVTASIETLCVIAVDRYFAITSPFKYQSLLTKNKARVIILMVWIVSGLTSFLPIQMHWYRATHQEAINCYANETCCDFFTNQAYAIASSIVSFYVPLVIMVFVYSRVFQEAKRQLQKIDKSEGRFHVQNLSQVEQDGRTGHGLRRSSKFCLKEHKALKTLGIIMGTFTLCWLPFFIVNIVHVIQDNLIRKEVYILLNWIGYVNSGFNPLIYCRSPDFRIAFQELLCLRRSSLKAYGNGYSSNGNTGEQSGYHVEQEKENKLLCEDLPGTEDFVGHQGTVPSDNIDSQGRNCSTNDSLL
# EBI2 block = EBI2 receptor antagonists, beta-arrestin recruitment, primary screen, cell-based, luminescence, 7a,25-OHC stimulation, uHTS | 7a,25-OHC stimulated | inhibition, % at 5 µM | hit rate 0.81% among 360,000 | AID 651636, 2012; in the data active = inhibition above about 38%;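 also: enzyme fragment complementation signal reports receptor beta-arrestin coupling in cells; 0% = agonist plus DMSO wells and 100% = wells without agonist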
# APJ ag = agonists of human apelin receptor APJ, primary screen, CHO-K1 cells, PathHunter beta-arrestin, luminescence. hit rate 0.11% among 330,000. 0% DMSO wells, 100% apelin. AID 2520, 2010. activation, % at 20 µM;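 active = activation more than six SD over the plate average, tested at 20 µM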;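 also: 0% = DMSO alone and 100% = apelin-13 at 10 nM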
#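 system = engineered CHO-K1 APJ arrestin reporter cells | input = 1000 cells per well | timing = overnight seeding, 90 min compound at 25 °C, 1 h detection | measured by = enzyme-fragment complementation luminescence | read-out = beta-arrestin recruitment to APJ as agonist activity, luminescent signal | control set = negative DMSO alone, positive Apelin-13 at 10 nM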
# APJ antag confirm = APJ antagonists blocking beta-arrestin recruitment, confirmation, cell-based, luminescence, single concentration, uHTS hits; shares compounds with APJ antagonist; hit rate 66% among 950; inhibition, % at 20 µM; antagonist mode; in the data active = inhibition above about 50%
# * = called active by the depositor; x = not tested or not shown. Most compounds without a hit are left out; they make up all but 1.8% or so of the library.
SMILES,CXCR6 inh,CCR6 antag,APJ antagonist,Beta2AR agonist,EBI2 block,APJ ag,APJ antag confirm
COCCN1C(=O)CCC1(C)C(=O)Nc1c(C)cccc1C (centres undefined),-6.3,x,x,x,-7.9,x,x
CC1(C)Cc2nc3sc4c(=O)n(Cc5ccccc5)cnc4c3cc2CS1,2.3,11.8,59.0*,16.3,11.7,-1.1,20.2
Cc1nnsc1C(=O)NNc1ccc(C(C)(C)C)cc1,-4.3,10.4,59.1*,-0.9,16.4,-15.4,146.4*
COc1ccc(C(=O)NNC(=O)c2ccc(C(C)(C)C)cc2)cc1,0.0,11.1,-4.0,1.2,-25.6,0.3,x
CCOc1cc(C=O)ccc1OCCn1c([N+](=O)[O-])cnc1C,0.8,2.6,5.1,7.7,12.6,0.6,x
Cc1cc(C)c2sc(N(CCCN(C)C)C(=O)c3ccc(S(=O)(=O)N4CCCc5ccccc54)cc3)nc2c1,18.7,13.6,46.8*,33.3,0.1,-3.0,56.6*
CCCCOc1ccc(C(=O)N/C(=C/C=C/c2ccccc2)C(=O)NCCO)cc1,-3.6,8.7,43.4*,-8.0,1.3,-1.6,-13.6
COCCn1c(CN2CCN(C(=O)c3ccco3)CC2)nc2c1c(=O)n(C)c(=O)n2C,-4.7,9.0,10.9,7.3,-1.0,-1.8,x
CC(C)N1C(=O)c2ccccc2NC(=O)C1C(=O)NC1CC1 (centres undefined),x,x,x,x,-1.8,x,x
Cc1ccc2oc(Nc3nc(-c4ccccc4)cc(=O)[nH]3)nc2c1,x,58.3*,54.1*,x,x,-8.4,62.4*
O=C(NC1=NCCS1)C1CCN(S(=O)(=O)c2ccccc2C(F)(F)F)CC1,-0.1,10.2,-5.2,0.6,3.8,-4.7,x
CC(=O)Nc1cccc(/C(C)=N/NC(=O)c2cccc(S(=O)(=O)N3CCCC3)c2)c1,-3.7,x,x,x,-2.4,x,x
Cc1ccc(C(=O)NCCN2C3=NC[C@H](Cc4ccc(O)cc4)N3C[C@H]2Cc2ccc(O)cc2)cc1Br,0.5,17.8,13.7,-3.0,0.4,9.6,x
Cc1c(-n2c(SCC(=O)C(C)(C)C)nc3ccccc3c2=O)c(=O)n(-c2ccccc2)n1C,3.1,3.0,-0.1,-7.6,18.1,-3.7,x
COc1ccccc1NCC(=O)c1ccc(Cl)cc1,37.9,71.0*,72.2*,1.2,-2.7,-15.8,110.4*
Cc1[nH]n(C(N)=S)c(=O)c1N=Nc1ccc(S(=O)(=O)N2CCCC2)cc1,28.4,46.8,57.2*,-3.0,4.2,-13.4,80.1*
O=S(=O)(N/N=C\c1ccc(-c2ccccc2Cl)o1)c1ccccc1,16.3,45.6,58.7*,-0.8,13.5,-12.2,58.7*
CC(=O)c1cccc(Nc2nc(-c3cccc([N+](=O)[O-])c3)cs2)c1,1.5,5.9,51.8*,9.9,26.8,-18.0,-20.8
Cc1ccnc(NC(=O)c2ccc(Cl)c(S(=O)(=O)N3CCCC3)c2)c1,-2.5,9.0,-6.4,-1.7,9.7,-4.3,x
COc1ccc(-n2c(C)ccc2-c2ccccc2)cn1,6.7,18.1,79.4*,5.4,-4.3,-1.3,12.1
CCn1c(SCC(=O)N(C)c2ccccc2)nc2c([nH]c3ccccc32)c1=O,-2.5,16.5,7.3,-12.3,13.3,2.8,x
OCCN1C[C@H](O)[C@@H](O)[C@H](O)[C@H]1CO,x,x,43.2*,x,x,-11.7,65.1*
CN1C(=O)/C(=N\OC(=O)c2cccc3ccccc23)c2ccccc21,32.4,32.4,19.9,14.5,27.2,-3.1,x
CCOc1ccc(-c2ccc(C3=CC(=O)C[C@H](c4ccc(F)cc4)C3)cc2)cc1,-5.2,x,x,x,-1.6,x,x
CCSc1nnc(NC(=O)c2cnccn2)s1,x,2.8,4.7,x,x,-1.1,x
SMILES,CXCR6 inh,CCR6 antag,APJ antagonist,Beta2AR agonist,EBI2 block,APJ ag,APJ antag confirm
C=CCn1c(SCC)nc(O)cc1=O,-5.3,-1.9,-0.5,3.8,-8.8,-0.7,x
O=C(Nc1ccc2c(c1)OCO2)c1ccccc1,-7.8,5.2,10.0,2.0,0.9,-1.2,x
COc1ccc(C(=O)CNc2ccccc2CO)cc1,17.7,91.5*,40.1*,1.6,4.4,-7.8,148.5*
Cc1ccc(NCCC(=O)c2ccc(Br)cc2)cc1,2.5,2.3,1.9,3.0,2.8,-4.5,x
COc1cc(NS(=O)(=O)c2ccc(NC(=S)NC(=O)C3CCCC3)cc2)nc(OC)n1,5.2,-3.2,50.3*,-8.4,-3.3,-1.9,87.3*
COc1ccccc1N1CCN(C(=O)c2ccc(Cn3c(=S)[nH]c4cc5c(cc4c3=O)OCO5)cc2)CC1,-1.1,4.1,5.5,10.8,9.9,2.1,x
O=C(O)Cc1ccc(N2N=C(c3ccccc3)CC2=O)cc1,2.6,x,x,x,5.2,x,x
COCc1cc(=O)[nH]c(Nc2nc3ccccc3o2)n1,16.3,-0.5,17.7,1.7,4.7,-1.3,x
Cc1cccc(-n2nnnc2SCC(=O)Nc2ccc(N3CCN(C)CC3)cc2)c1,4.5,2.2,12.6,0.6,-3.5,-1.7,x
CCC(=O)Nc1ccc(S(=O)(=O)N2CCCCC2)cc1OC,11.4,-10.4,41.2*,0.4,0.8,-3.7,-33.9
CN(C(=O)CSC1=Nc2ccccc2C2=NC(c3ccccc3)C(=O)N12)C1CCCCC1 (centres undefined),47.2*,52.4*,47.2*,-8.4,21.5,-17.3,61.0*
CCCNC(=O)C1(C)CCCN(Cc2csc3ccccc23)C1 (centres undefined),-2.1,x,x,x,7.9,x,x
Cc1nsc(Nc2ccc([N+](=O)[O-])cc2)c1C#N,49.6*,55.7*,70.7*,6.3,22.8,-8.5,88.0*
Cc1cc(-n2c(C)cc(C(=O)CN3C(=O)C(=O)N(C)C3=O)c2C)no1,-3.4,11.8,5.1,5.2,-8.5,-1.7,x
COc1ccc(C(=O)CNc2cccc(F)c2)cc1,34.7,59.7*,45.0*,-3.2,-0.5,-10.9,94.6*
Nc1c(C(=O)NCc2ccco2)c2nc3ccccc3nc2n1CCc1ccc(F)cc1,5.5,-4.1,55.1*,-7.9,3.2,-10.3,-11.7
